Assays:
[1] = test system: Human alphaherpesvirus 1; test: Antiviral activity was determined against Herpes simplex virus type 1 by Plaque-reduction assay; assay type: functional, organism-based
Procedure, shortened: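 BSC-1 monolayers (MEM with Earle's salts, 10% FBS) infected with HSV-1 strain S-148, about 100 PFU per 0.2 mL; compound dissolved in overlay medium; plaques counted. IC50 by regression of percent inhibition on log concentration. Acyclovir or ganciclovir positive control, with sets rejected beyond 1.5 SD of control mean.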

[2] = test system: L1210; test: Antiproliferative testing in vitro and its ability to inhibit the growth of L1210 murine leukemia cells determined at a concentration of 100 uM.; assay type: functional, Mus musculus
Procedure, shortened: (§1)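 L1210 mouse leukemia cells grown in static suspension culture in Fischer's medium for 3 days with test compound. Growth rate was taken as the slope of semilog cell number versus time, expressed as control doubling time as percent of treated doubling time, i.e. treated growth relative to control.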

[3] = species on record: Homo sapiens; test: Cytotoxicity against Normal human diploid cells (human foreskin fibroblasts cells); settings: Fibroblast
[4] = test system: Human betaherpesvirus 5; test: Antiviral activity against Human cytomegalovirus in a plaque-reduction assay; assay type: functional, organism-based
Procedure, shortened: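 HFF monolayers (MEM with Earle's salts, 10% FBS) infected with plaque-purified Towne strain HCMV, about 50 PFU per 0.2 mL inoculum; compound dissolved in overlay medium; plaques counted. IC50 from linear regression of percent inhibition against log concentration. Ganciclovir or acyclovir positive control run; sets rejected if control deviated >1.5 SD from its mean.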

[5] = Cytotoxicity against Monkey kidney cells(BSC-1 cells); assay type: cell-based; settings: Cercopithecidae
[6] = Cytotoxicity against human neoplastic cell line (KB); assay type: cell-based
Procedure, shortened: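 KB cells (MEM with Hank's salts, 5% FBS) exposed to compound; incorporation of radioactive precursors, including [3H]dThd, into DNA, RNA and protein measured. An IC50 for each was obtained by regression on log concentration, and the three IC50s were averaged. Averages of two to four experiments.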

[7] = test system: L1210; test: Antiproliferative testing in vitro and its ability to inhibit the growth of L1210 murine leukemia cells determined at a concentration of 10 uM.; set-up: scale not given: the % may be the effect or the level left
[8] = test system: L1210; test: Antiproliferative testing in vitro and its ability to inhibit the growth of L1210 murine leukemia cells determined at a concentration of 10 uM.; assay type: functional, Mus musculus; set-up: scale not given: the % may be the effect or the level left; procedure, shortened: as §1

Row | Structure (SMILES) | IC50 [1] [µM] | Growth rate, % of control [2] [%] | IC50 [3] [µM] | IC50 [4] [µM] | IC50 [5] [µM] | IC50 [6] [µM] | Control [7] [%] | Control [8] [%]
1 | NNC(=O)c1cn(COCCO)c2ncnc(N)c12 | > 100 | 92 | > 100 | > 100 | > 100 |  |  | 
2 | Nc1ncnc2c1ccn2COCCO | > 100 |  | > 100 | > 100 | > 100 | > 320 |  | 
3 | NC(=O)c1cn(COCCO)c2ncnc(N)c12 | > 100 | 100 | > 320 | > 320 | > 100 | > 100 |  | 
4 | Nc1nc2c(ncn2COCCO)c(=O)[nH]1 [ACYCLOVIR] | 3.9 |  | > 100 |  | > 100 | > 100 |  | 
5 | N#Cc1cnc2n(COCCO)cnc(N)c1-2 | > 100 |  | > 320 | > 320 | > 100 |  |  | 
6 | NC(=S)c1cn(COCCO)c2ncnc(N)c12 | > 100 |  | 100 | 11 | > 100 | > 100 | 93 | 
7 | COC(=N)c1cn(COCCO)c2ncnc(N)c12 | > 100 |  | > 100 | > 100 | > 100 |  |  | 108
8 | Nc1nc2c(ncn2COC(CO)CO)c(=O)[nH]1 [GANCICLOVIR] | 2.3 |  | > 100 | 7.9 | > 100 | 1000 |  | 
9 | CC(=O)OCCOCn1cc(C#N)c2c(N)ncnc21 | > 100 |  | > 100 | > 100 | > 100 |  |  | 
10 | NC(=NO)c1cn(COCCO)c2ncnc(N)c12 | > 100 | 89 | > 100 | > 100 | > 100 |  |  | 
11 | N#Cc1cn(COCCO)c2ncnc(N)c12 | > 320 | 100 | > 100 | > 100 | > 320 | > 100 |  | 

Reference: ChEMBL document CHEMBL1124509, “Synthesis, cytotoxicity, and antiviral activity of certain 7-[(2-hydroxyethoxy)methyl]pyrrolo[2,3-d]pyrimidine nucleosides related to toyocamycin and sangivamycin” (J Med Chem, 1989)
